Laboratory results taken from ChEMBL document CHEMBL4814031, “In pursuit of a selective hepatocellular carcinoma therapeutic agent: Novel thalidomide derivatives with antiproliferative, antimigratory and STAT3 inhibitory properties” (Eur J Med Chem, 2021).
Activity calls are given as the source filed them. No cut-off for these calls is given here.

What was measured:
[1] = target: T1, Transcription factor p65 (Mus musculus, UniProt Q04207); test: Inhibition of NFkB p65 phosphorylation in mouse BMOL-NT cells assessed as change in phosphorylated p65 level at 10 uM incubated for 6 hrs by immunofluorescent assay relative to control; assay type: cell-based; set-up: scale not given: the % may be the effect or the level left
Summary of the method: (§1)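 BMOL cells in supplemented Williams' E medium were treated 6 h with compound or 0.1% DMSO vehicle. Fixed in 4% PFA, permeabilised with 0.1% Triton X-100, blocked, then incubated 18 h with anti-phospho-p65, -Akt or -STAT3, then secondary antibody 1 h and Hoechst. High-content imaging of per-cell intensity and nuclear:whole-cell ratio. Mean of two experiments, SD.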

[2] = Antiproliferative activity against mouse BMOL-NT cells assessed as cell growth inhibition at 14 to 26 uM measured every 4 hrs for 3 days by IncuCyte zoom live cell analysis; assay type: cell-based; details: 72 h, dose 14-26 µM, time 3 day
[3] = Inhibition of Akt phosphorylation in mouse BMOL-NT cells assessed as change in nuclear phosphorylated Akt level at 10 uM incubated for 6 hrs by immunofluorescent assay relative to control; assay type: subcellular, Nucleus; set-up: scale not given: the % may be the effect or the level left; summary of the method: as §1
[4] = target: Signal transducer and activator of transcription 3 (Mus musculus) (UniProt P42227); test: Inhibition of STAT3 phosphorylation in mouse BMOL-T cells assessed as change in nuclear phosphorylated STAT3 level at 10 uM incubated for 6 hrs by immunofluorescence assay relative to control; assay type: subcellular; set-up: scale not given: the % may be the effect or the level left; details: Nucleus; summary of the method: as §1
[5] = test system: BMOL-T; test: Inhibition of Akt phosphorylation in mouse BMOL-T cells assessed as change in nuclear phosphorylated Akt level at 10 uM incubated for 6 hrs by immunofluorescent assay relative to control; assay type: subcellular; set-up: scale not given: the % may be the effect or the level left; details: Nucleus; summary of the method: as §1
[6] = test system: BMOL-T; test: Antimigratory activity against mouse BMOL-T cells assessed as inhibition of cell migration at 10 uM incubated for 24 hrs by scratch wound healing assay; assay type: functional, cell-based
Summary of the method: (§2)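 Wound healing in BMOL-T cells plated at 20,000/well in supplemented Williams' E medium and grown 24 h. Wounds made with a Woundmaker, then medium replaced with fresh medium holding compound or 0.1% DMSO vehicle. Live-cell imaging every 2 h over 24 h, read as average wound width (µm). n = 3, SEM.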

[7] = Antiproliferative activity against mouse BMOL-NT cells assessed as cell growth inhibition at >10 uM measured every 4 hrs for 3 days by IncuCyte zoom live cell analysis; assay type: cell-based; details: 72 h, time 3 day
[8] = target: Transcription factor p65 (Mus musculus) (UniProt Q04207); test: Inhibition of NFkB p65 nuclear translocation in mouse BMOL-T cells assessed as change in nuclear p65 level at 10 uM incubated for 6 hrs by immunofluorescent assay relative to control; assay type: subcellular; set-up: scale not given: the % may be the effect or the level left; details: Nucleus; summary of the method: as §1
[9] = target: T2, Signal transducer and activator of transcription 3 (Mus musculus, UniProt P42227); test: Inhibition of STAT3 phosphorylation in mouse BMOL-NT cells assessed as change in phosphorylated STAT3 level at 10 uM incubated for 6 hrs by immunofluorescence assay relative to control; assay type: cell-based; set-up: scale not given: the % may be the effect or the level left; summary of the method: as §1
[10] = Antimigratory activity against mouse BMOL-T cells assessed as inhibition of cell migration at 10 uM incubated for 16 hrs by scratch wound healing assay relative to control; assay type: functional; summary of the method: as §2
[11] = target: T1, Transcription factor p65; test: Inhibition of NFkB p65 nuclear translocation in mouse BMOL-NT cells assessed as change in nuclear p65 level at 10 uM incubated for 6 hrs by immunofluorescent assay relative to control; assay type: subcellular, Nucleus; set-up: scale not given: the % may be the effect or the level left; summary of the method: as §1
[12] = test system: BMOL-T; test: Effect on STAT3 expression in mouse BMOL-T cells at 10 uM by AlphaLISA assay; assay type: functional, cell-based
Summary of the method: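 AlphaLISA in BMOL-T cells treated at 10 µM with 0.1% DMSO vehicle as control. Read as normalised fluorescence for total STAT3, or as the ratio of total STAT3 to p-STAT3. n ≥ 3, SEM. Significance by ANOVA with Dunnett's test.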

[13] = Selectivity for antiproliferative activity against mouse BMOL-T cells over mouse BMOL-NT cells at 26 uM measured every 4 hrs for 3 days by IncuCyte zoom live cell analysis; details: time 3 day
[14] = Antiproliferative activity against mouse BMOL-T cells assessed as cell growth inhibition at 10 uM measured every 4 hrs for 3 days by IncuCyte zoom live cell analysis relative to control; assay type: functional; details: 72 h, time 3 day
[15] = target: Signal transducer and activator of transcription 3 (Mus musculus) (UniProt P42227); test: Inhibition of STAT3 phosphorylation in mouse BMOL-T cells assessed as change in phosphorylated STAT3 level at 10 uM incubated for 6 hrs by immunofluorescence assay relative to control; assay type: cell-based; set-up: scale not given: the % may be the effect or the level left; summary of the method: as §1
[16] = target: T2, Signal transducer and activator of transcription 3; test: Inhibition of STAT3 phosphorylation in mouse BMOL-NT cells assessed as change in nuclear phosphorylated STAT3 level at 10 uM incubated for 6 hrs by immunofluorescence assay relative to control; assay type: subcellular, Nucleus; set-up: scale not given: the % may be the effect or the level left; summary of the method: as §1
[17] = (§3) Antiproliferative activity against mouse BMOL-T cells assessed as minimum concentration required for cell growth inhibition measured every 4 hrs for 3 days by IncuCyte zoom live cell analysis; assay type: functional; details: time 3 day
Summary of the method: (§4)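 Dose series for BMOL-T proliferation: cells plated at 1000/well, compound added from 2× solutions (final 0.1% DMSO), imaged every 4 h for 3 days. Doubling time from the log-phase linear part of a log confluence vs time curve, expressed as % change over vehicle. n = 3, SEM.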

[18] = test system: BMOL-T; test: as §3; assay type: functional; details: time 3.0 day; summary of the method: as §4
[19] = target: Transcription factor p65 (Mus musculus) (UniProt Q04207); test: Inhibition of NFkB p65 phosphorylation in mouse BMOL-T cells assessed as change in phosphorylated p65 level at 10 uM incubated for 6 hrs by immunofluorescent assay relative to control; assay type: cell-based; set-up: scale not given: the % may be the effect or the level left; summary of the method: as §1
[20] = test system: BMOL-T; test: Inhibition of Akt phosphorylation in mouse BMOL-T cells assessed as change in phosphorylated Akt level at 10 uM incubated for 6 hrs by immunofluorescent assay relative to control; assay type: cell-based; set-up: scale not given: the % may be the effect or the level left; summary of the method: as §1
[21] = Inhibition of Akt phosphorylation in mouse BMOL-NT cells assessed as change in phosphorylated Akt level at 10 uM incubated for 6 hrs by immunofluorescent assay relative to control; assay type: cell-based; set-up: scale not given: the % may be the effect or the level left; summary of the method: as §1
[22] = Selectivity for antiproliferative activity against mouse BMOL-T cells over mouse BMOL-NT cells at 10 uM measured every 4 hrs for 3 days by IncuCyte zoom live cell analysis; details: time 3 day

Sequence of Signal transducer and activator of transcription 3 (Mus musculus) (P42227 whole entry): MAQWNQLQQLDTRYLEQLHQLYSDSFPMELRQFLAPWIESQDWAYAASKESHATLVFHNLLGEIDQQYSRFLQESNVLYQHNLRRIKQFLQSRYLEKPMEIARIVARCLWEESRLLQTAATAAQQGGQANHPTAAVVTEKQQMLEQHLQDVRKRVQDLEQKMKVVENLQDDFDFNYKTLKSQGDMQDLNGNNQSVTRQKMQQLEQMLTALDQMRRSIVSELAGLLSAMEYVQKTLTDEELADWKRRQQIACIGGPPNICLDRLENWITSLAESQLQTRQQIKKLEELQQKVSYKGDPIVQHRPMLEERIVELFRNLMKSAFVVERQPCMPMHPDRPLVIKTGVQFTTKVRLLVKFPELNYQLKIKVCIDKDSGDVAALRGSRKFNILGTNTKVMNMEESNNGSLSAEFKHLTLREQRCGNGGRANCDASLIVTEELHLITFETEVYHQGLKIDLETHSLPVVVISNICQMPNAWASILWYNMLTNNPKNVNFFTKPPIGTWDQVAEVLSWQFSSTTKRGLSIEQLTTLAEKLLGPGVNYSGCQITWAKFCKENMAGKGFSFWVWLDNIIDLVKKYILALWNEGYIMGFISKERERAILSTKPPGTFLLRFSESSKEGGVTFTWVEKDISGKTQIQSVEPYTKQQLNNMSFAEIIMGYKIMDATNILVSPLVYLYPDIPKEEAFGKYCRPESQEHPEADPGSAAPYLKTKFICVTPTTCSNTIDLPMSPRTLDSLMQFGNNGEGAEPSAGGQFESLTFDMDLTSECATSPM
T2 sequence (P42227 whole entry): as above
Sequence of Transcription factor p65 (Mus musculus) (Q04207 whole entry): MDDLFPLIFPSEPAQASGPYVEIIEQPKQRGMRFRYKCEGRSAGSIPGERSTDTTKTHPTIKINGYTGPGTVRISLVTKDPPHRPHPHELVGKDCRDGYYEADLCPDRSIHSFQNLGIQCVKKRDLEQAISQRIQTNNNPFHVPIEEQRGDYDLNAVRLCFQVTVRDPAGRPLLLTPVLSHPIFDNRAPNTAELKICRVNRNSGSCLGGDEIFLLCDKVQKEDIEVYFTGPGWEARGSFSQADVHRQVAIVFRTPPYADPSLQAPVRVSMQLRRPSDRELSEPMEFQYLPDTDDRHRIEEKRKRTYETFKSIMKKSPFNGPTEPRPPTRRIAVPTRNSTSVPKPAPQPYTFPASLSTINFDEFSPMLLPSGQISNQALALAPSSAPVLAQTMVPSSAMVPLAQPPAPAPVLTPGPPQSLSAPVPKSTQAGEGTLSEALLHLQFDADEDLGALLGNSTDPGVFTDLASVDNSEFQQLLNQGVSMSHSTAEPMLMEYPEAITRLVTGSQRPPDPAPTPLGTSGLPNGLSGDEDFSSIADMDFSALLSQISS
T1 sequence (Q04207 whole entry): as above

For `CC(C)(C)c1ccc(Sc2cccc3c2C(=O)N(C2CCC(=O)NC2=O)C3=O)cc1` (configuration not stated), which Activity [1] is on record?
The Activity was 0%.

What about the Activity [2] of the same compound?
Its Activity is “Toxic”.

And the Activity [3]?
The Activity was -25%.

And the Activity [4]?
The Activity was -16%.

What about the Activity [5] of the same compound?
Its Activity is -19%.

What about the Activity [6] of the same compound?
The Activity was “Active”.

What about the Activity [7] of the same compound?
The Activity was “Toxic”.

What about the Activity [8] of the same compound?
Its Activity is -23%.

What about the Activity [9] of the same compound?
The Activity was -5%.

And the inhibition at 10 µM [10]?
The inhibition at 10 µM was 80%.

What about the Activity [11] of the same compound?
Its Activity is 11%.

What about the Activity [12] of the same compound?
The Activity was “inactive”.

What about the Selectivity ratio [13] of the same compound?
Its Selectivity ratio is 9.

And the inhibition at 10 µM [14]?
The inhibition at 10 µM was 36%.

And the Activity [15]?
The Activity was -22%.

And the Activity [16]?
The Activity was -8%.

What about the MAC [17] of the same compound?
Its MAC is less than 6 µM.

What about the Activity [18] of the same compound?
The Activity was “Dose-Dependent Effect”.

And the Activity [19]?
Its Activity is -13%.

What about the Activity [20] of the same compound?
The Activity was -3%.

What about the Activity [21] of the same compound?
The Activity was 0%.

And the Selectivity ratio [22]?
The Selectivity ratio was 9.
